In publication PMC3856871 (MedChemComm, 2012):
“Also recorded” adds a separate entry of the source.

Legend:
[1] = tested on: MCF-7 breast carcinoma cell line; assay type: cell-based; conditions: MCF-7 cells, 50 μM, 24 h
acetyl-α-tubulin = experiment: Western blot on MCF-7 cells, acetylation status of α-tubulin; assay type: cell-based; conditions: 24 h; for acetyl-α-tubulin accumulation: 50 μM, comparison of SIRT inhibitors (Fig. 3)
Procedure, shortened: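 MCF-7 cells exposed 24 h to test compound at increasing concentrations […]. Acetylation of α-tubulin (SIRT2 biomarker) and of histone H3-K9 (SIRT1 biomarker) monitored in parallel.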

[2] = tested on: p53 acetylation at lysine 382; experiment: Western blot on MCF-7 cells, p53 acetylation at lysine 382; assay type: cell-based; conditions: 24 h, 50 μM (Fig. 3)
[3] = tested on: pRb phosphorylation at Ser807/Ser811; experiment: Western blot on MCF-7 cells, pRb phosphorylation; assay type: cell-based; conditions: 24 h, 50 μM
MCF-7 cells = experiment: proliferative analysis / cell viability assay on MCF-7 cells; assay type: cell-based; conditions: 30 μM, 0-72 h
SIRT2 = biological target: T1, SIRT2 (Homo sapiens, UniProt Q8IXJ6); experiment: in vitro enzymatic fluorimetric assay, SIRT2 inhibitory activity; assay type: biochemical; conditions: for selectivity for SIRT2 over SIRT1: in vitro
T1 sequence (Q8IXJ6 1-389): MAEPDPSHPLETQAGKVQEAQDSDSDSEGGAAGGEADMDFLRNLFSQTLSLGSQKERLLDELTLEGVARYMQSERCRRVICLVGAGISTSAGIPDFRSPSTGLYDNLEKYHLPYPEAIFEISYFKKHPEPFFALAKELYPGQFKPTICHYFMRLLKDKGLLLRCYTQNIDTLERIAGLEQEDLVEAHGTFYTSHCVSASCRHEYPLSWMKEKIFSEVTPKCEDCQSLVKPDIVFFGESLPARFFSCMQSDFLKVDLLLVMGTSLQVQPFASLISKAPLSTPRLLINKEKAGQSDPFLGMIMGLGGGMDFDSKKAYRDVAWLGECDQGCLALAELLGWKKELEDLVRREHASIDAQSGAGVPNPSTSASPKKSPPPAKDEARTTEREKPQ

H3-K9 acetylation = experiment: Western blot on MCF-7 cells, acetylation status of H3-K9; assay type: cell-based; conditions: 24 h, concentrations up to 50 μM

Compound	cell cycle phase in which cells accumulate [1]	acetyl-α-tubulin accumulation (acetyl-α-tubulin)	p53 acetylation at lysine 382 [2]	also measured
O=C(Nc1cccc(Br)c1)c1cccc(S(=O)(=O)N2CCCCCC2)c1 [AK-7]	increase in cells primarily in G2/M phase	no significant effect	moderately induce p53 acetylation at lysine 382	–
NC(=O)c1ccc2c(c1)CCc1cc([N+](=O)[O-])ccc1N2 [Compound 8]	high number of cells to accumulate at G2/M phase	substantial accumulation of acetyl-α-tubulin	–	pRb phosphorylation at Ser807/Ser811 [3]: impede pRb phosphorylation at Ser807/Ser811; antiproliferative effect (MCF-7 cells): antiproliferative activity; also recorded: abolished cell proliferation completely; acetylation of α-tubulin (acetyl-α-tubulin; concentrations up to 50 μM): induce hyperacetylation of α-tubulin; selectivity for SIRT2 over SIRT1 (SIRT2): more than 30 fold; acetylation levels of H3-K9 (H3-K9 acetylation): without increasing the acetylation levels of H3-K9
CC(C)(C)NS(=O)(=O)c1ccc2c(c1)Nc1ccccc1CC2 [Compound 20]	–	–	–	selectivity for SIRT2 over SIRT1 (SIRT2): more than 30 fold
CN1c2ccc(C(N)=O)cc2CCc2cc([N+](=O)[O-])ccc21 [Compound 29]	–	–	–	loss of SIRT2 potency relative to compound 8 (SIRT2; N-methyl derivative vs 8): 4 fold
NC(=O)C1CCCc2c1[nH]c1ccc(Cl)cc21 (stereo not drawn) [EX-527]	accumulate predominantly in G1	–	–	reduction of cell proliferation relative to DMSO vehicle control (MCF-7 cells): approximately 50%
CC(C(=O)Nc1cccc(/N=C/c2c(O)ccc3ccccc23)c1)c1ccccc1 (stereo not drawn) [Salermide]	increase in cells primarily in G2/M phase	slight increase in acetyl-α-tubulin	moderately induce p53 acetylation at lysine 382	antiproliferative effect (MCF-7 cells): abolished cell proliferation completely
CC(NC(=O)c1ccccc1/N=C/c1c(O)ccc2ccccc12)c1ccccc1 (stereo not drawn) [Sirtinol]	accumulate predominantly in G1	no significant effect	moderately induce p53 acetylation at lysine 382	–
